Assay outcomes as filed in PubChem.
Hits are enriched below; roughly 4.1% of the tested compounds scored in any of these assays.
KCNQ1 pot = potentiators or activators of KCNQ1 channel, primary screen, cell-based, thallium flux, high-throughput | Potassium voltage-gated channel subfamily KQT member 1 (Homo sapiens), P51787 | CHO-K1 KCNQ1, thallium flux FluxOR fluorescence; hits give high values | B-score at 10 µM | 310,000 compounds, 0.35% hits | AID 2648, 2010;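 active = fluorescence ratio B-score, a plate-corrected score, at least three library SD, with initial intensity B-score within 5 SD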
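Medium – assay buffer, equal DMSO in all wells · Material – CHO-K1 cell line with stable KCNQ1 potassium channel expression · Signal – kinetic FluxOR thallium fluorescence, 10-s 1-Hz baseline, 110-s post-stimulus read · Compound – single concentration per compound, DMSO matched to controls · Schedule – 37 °C overnight plating, 90-min dark dye load, 20-min compound pretreatment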
KCNK9 block = KCNK9 potassium channel inhibitors, primary screen, HEK293 cells, thallium flux. FluxOR thallium flux fluorescence; hits give low values. AID 488922, 2010. 310,000 compounds, 1.2% hits. B-score at 10 µM;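 active = ratio B-score over 3 SD below the library mean, with starting fluorescence within 5 SD of its mean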;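 also: negative B-score means less thallium flux so channel inhibition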
KCNQ1 inh = inhibitors of human KCNQ1 channel, primary screen, cell-based, thallium flux, high-throughput | CHO-K1 KCNQ1, FluxOR thallium flux fluorescence; hits give high values | AID 2642, 2010 | B-score at 10 µM | 310,000 compounds, 1.3% hits;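 active = compounds whose thallium flux B-score, printed positive for inhibition, exceeds three library SD while starting fluorescence stays within three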;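 also: channel opened by potassium depolarization with thallium stimulus after 20 min compound exposure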
KCC2 mod = KCC2 cotransporter modulators, thallium flux, primary screen, cell-based, HEK293 KCC2, FluoZin-2 fluorescence, MLSMR. KCC2 cells, thallium flux FluoZin-2 fluorescence. B-score of Tl+ flux slope (higher = more flux/activation; lower = inhibition) at 10 µM. 190,000 compounds, 2.2% hits. Solute carrier family 12 member 5 (Homo sapiens), Q9H2X9;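 active = thallium flux slope and its plate-corrected score both differing from the plate sample mean at a set confidence after two filtering rounds, in either direction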;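 also: slope of fluorescence scaled to starting intensity during 10 to 20 s after thallium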
hERG protect = hERG rescue from dofetilide block, primary screen, cell-based, CHO-hERG, FluxOR thallium flux, dofetilide IC70. dofetilide IC70 present. activation (rescue from dofetilide block), less the hit threshold, % at 10 µM. 310,000 compounds, 0.51% hits. AID 1511, 2009;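 active = activation above the mean of controls blocked by dofetilide plus 5 SD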;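 also: thallium influx through hERG after potassium depolarization seen as dye fluorescence rise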
KCNK3 block = human KCNK3 channel inhibitors, primary screen, CHO cells, FluxOR thallium flux, B-score; Potassium channel subfamily K member 3 (Homo sapiens), O14649; B-score at 10 µM; FluxOR fluorescence; hits give low values; 340,000 compounds, 0.84% hits;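 active = B-score under library mean minus 4 SD, starting fluorescence ratio at most library mean plus 5 SD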;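 also: more negative B-score means stronger inhibition of thallium flux through KCNK3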
Target sequence (O14649 whole entry, looked up): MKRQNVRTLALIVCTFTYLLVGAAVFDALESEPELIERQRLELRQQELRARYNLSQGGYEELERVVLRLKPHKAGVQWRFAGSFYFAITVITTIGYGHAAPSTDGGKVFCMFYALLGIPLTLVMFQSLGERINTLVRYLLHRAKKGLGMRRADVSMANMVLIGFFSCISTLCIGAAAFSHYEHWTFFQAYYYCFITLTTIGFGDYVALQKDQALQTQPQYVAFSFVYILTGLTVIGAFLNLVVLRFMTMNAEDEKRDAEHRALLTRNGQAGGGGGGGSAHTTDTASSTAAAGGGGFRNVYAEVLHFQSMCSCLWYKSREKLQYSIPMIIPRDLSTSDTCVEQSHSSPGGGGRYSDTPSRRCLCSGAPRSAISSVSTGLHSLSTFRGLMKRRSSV
KCC2 secondary = KCC2 modulators in sodium-free buffer, confirmation, cell-based, HEK293 KCC2, thallium flux, secondary assay. normalised thallium flux (F/F0 slope) at 10 µM. 3,700 compounds, 15% hits. FluoZin2 fluorescence; hits give high values. shares compounds with KCC2 mod. AID 1713, 2009;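 active = thallium flux slope above the same plate's solvent-only control mean plus 3 SD; inconclusive = the two replicate wells disagree; inactive = no significant difference from solvent-only control wells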
KCC2 bumet counter = thallium flux persisting under bumetanide in KCC2 cells, confirmation, counter-screen for KCC2 modulator project, cell-based, HEK293 KCC2, FluoZin2, secondary assay 3 | shares compounds with KCC2 mod | AID 1714, 2009 | HEK293-KCC2 + bumetanide/ouabain; hits give high values | 3,700 compounds, 49% hits | normalized thallium flux at 10 µM;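 active = thallium entry rate above the same plate's blocked-transporter control wells by more than 3 SD; inconclusive = the two repeat wells disagree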;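 also: raw slope of fluorescence over initial fluorescence between 10 and 20 s after thallium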
KCC2 sec2 = KCC2 modulators without ouabain present, confirmation, cell-based, HEK293 KCC2, thallium flux, FluoZin2, secondary assay 2 | shares compounds with KCC2 mod | 3,700 compounds, 23% hits | thallium flux FluoZin2 fluorescence; actives lie on both sides; F/F0 rise rate, 10–20 s post-thallium | normalized thallium flux at 10 µM;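 active = thallium flux slope more than 3 SD above or below the plate's solvent-only control mean, mostly below; inconclusive = the two repeat wells disagreed; inactive = no significant shift from solvent-only controls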;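 also: raw slope with 0.1% DMSO as baseline and bumetanide as block control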
HEK counter1 = thallium flux modulation in parental HEK cells, confirmation, counter-screen for KCC2 modulator project, cell-based, counterscreen 1; shares compounds with KCC2 mod; HEK293 parental cells, thallium flux FluoZin2, ouabain; baseline-ratio fluorescence slope, 10–20 s after thallium; thallium flux rate (normalised fluorescence) at 10 µM; 3,700 compounds, 46% hits;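 active = thallium flux rate significantly above the same plate's solvent-only control wells, beyond their mean plus 3 SD; inconclusive = the two replicate wells gave conflicting results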
KCC2 retest ouab = KCC2 inhibitors and activators, ouabain retest, confirmation, HEK-KCC2 cells | shares compounds with KCC2 mod | HEK293-KCC2, thallium flux FluoZin2 fluorescence; bidirectional: low = inhibitor, high = activator | raw Tl+ flux slope (below DMSO = inhibition, above = activation) at 10 µM | 3,700 compounds, 48% hits | AID 1717, 2009;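 active = thallium flux slope beyond 3 SD from same-plate DMSO control mean in most replicates, usually higher, sometimes lower; inconclusive = repeat tests gave conflicting results; inactive = no significant difference from controls in most replicates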;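 also: slope of initial-normalized fluorescence between seconds 10 and 20 after thallium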
HEK293 Tl flux2 = native HEK Tl+ uptake effects, second counter-screen – HEK cells, counterscreen 2, counter-screen for KCC2 modulator project, confirmation; 3,700 compounds, 33% hits; shares compounds with KCC2 mod; HEK293 parental, thallium flux FluoZin-2 fluorescence slope; thallium flux slope at 10 µM;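 active = thallium flux slope above the same plate's solvent-control mean plus 3 SD in both duplicate wells; inconclusive = duplicate wells that disagreed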;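 also: run without ouabain in cells lacking the KCC2 cotransporter; slope of fluorescence scaled to its starting value between 10 and 20 s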
Active calls of the source: *; i = inactive; ? = inconclusive; . = no result shown.

SMILES	KCNQ1 pot	KCNK9 block	KCNQ1 inh	KCC2 mod	hERG protect	KCNK3 block	KCC2 secondary	KCC2 bumet counter	KCC2 sec2	HEK counter1	KCC2 retest ouab	HEK293 Tl flux2
CCC1(CC)SCCNC1=O	.	.	.	.	.	i	.	.	.	.	.	.
Cc1cc(C(=O)OCC(=O)Nc2nc(-c3ccccc3)cs2)c(C)o1	i	i	i	0.43	-4	i	.	.	.	.	.	.
Oc1ccc(-n2cccc2/C=N/n2cnnc2)cc1	i	i	i	-1.9	-1	i	.	.	.	.	.	.
CCOC(=O)c1ccc(S(=O)(=O)N2CCN(C(=O)c3cccc(S(=O)(=O)N4CC(C)OC(C)C4)c3)CC2)cc1 (configuration not stated)	.	.	.	.	.	i	.	.	.	.	.	.
Cc1cc(SCC(=O)NC2CCCC2)nc2ccccc12	i	i	i	.	-1	i	.	.	.	.	.	.
O=C(O)/C(=C\c1ccc(-c2ccc(F)cc2)o1)c1ccccc1	.	.	.	-7*	.	i	0.0073	0.008*	0.031	0.0074	0.016*	0.01
COc1ccc2c3c(ccc2c1)C(=O)/C(=C/O)CC3	.	.	.	.	.	i	.	.	.	.	.	.
Cc1[nH]n(-c2ccccc2)c(=O)c1/C=N/N(C)c1ccccc1	i	i	i	22*	-1	i	0.0067	0.05*	0.045*	0.032*	0.044*	0.035*
COc1cc(NCCCNC(C)C)c2nccc(C)c2c1	.	.	.	.	.	i	.	.	.	.	.	.
COc1ccc(CCN(C)C(=O)CN2C(=O)NC3(CCCc4ccccc43)C2=O)cc1OC (configuration not stated)	i	i	i	.	-7	i	.	.	.	.	.	.
C=CCSc1nnc(-c2ccccc2N=Cc2c(C)[nH]n(-c3ccccc3)c2=O)c(=O)[nH]1	i	i	i	-0.87	-22	i	.	.	.	.	.	.
CCc1nnc(NC(=O)c2cc(-c3ccncc3)nc3ccccc23)s1	i	i	i	-1.6	-6	i	.	.	.	.	.	.
CCCc1nc(SCC(=O)N2CCc3ccccc3C2)c2ccccc2n1	i	i	i	.	-2	i	.	.	.	.	.	.
COc1ccc(Nc2ccnc3ccccc23)cc1	i	i	i	-0.51	-10	i	.	.	.	.	.	.
Cn1cc(SCC(=O)N2CCN(c3ccccc3)CC2)c2ccccc21	i	i	i	-5.2*	-12	i	0.0063	0.005	0.023*	0.0069	0.014*	0.0095
S=C(Nc1ccccc1)Nc1cccc(Cl)c1Cl	i	i	i	17*	-18	i	0.0053	0.016*	0.032	0.012*	?	0.014*
C=CCn1c(CSc2nc3ccccc3s2)n[nH]c1=S	i	i	i	-4.4*	-9	i	0.015	0.0093*	0.024*	0.0099*	0.014*	?
CCN(CC(=O)Nc1ccc(NC(C)=O)cc1)C(=O)c1c(C)nn(Cc2ccc(C)cc2)c1Cl	.	.	.	.	.	i	.	.	.	.	.	.
CCC(c1nnnn1Cc1ccccc1)N1CCN(c2ccccc2)CC1 (configuration not stated)	i	i	i	-3.9*	-6	i	0.016	0.0042	?	0.0066	0.015*	0.0097
O=C(Nc1ccc2c(c1)OCCO2)c1ccc(Br)c(S(=O)(=O)N2CCOCC2)c1	.	.	.	.	.	i	.	.	.	.	.	.
CC(C)=C(NC(=O)c1ccccc1)C(=O)NCc1ccccc1	i	i	i	-0.49	2	i	.	.	.	.	.	.
COc1cc(C(=O)N2CCN(C/C=C/c3ccccc3)CC2)cc(OC)c1OC	i	i	i	-0.53	-12	i	.	.	.	.	.	.
Cc1onc(-c2ccccc2Cl)c1C(=O)NC(=S)Nc1ccc(C(C)C)cc1	i	i	i	9.9*	-1	i	0.0076	0.013*	0.029	0.014*	?	0.013*
COc1ccccc1NC(=O)C(=O)/C=C(\O)c1ccccc1	i	i	i	73*	-7	i	?	0.088*	0.062*	0.052*	0.064*	0.041*
O=C(N/N=C/c1ccccn1)c1cc(-c2ccc(Cl)cc2)nc2ccccc12	i	i	i	7.5*	-11	i	?	0.042*	0.033	0.018*	0.027	?
CCOC(=O)c1[nH]c(C)c(C(=O)OCC(=O)NC(C)c2ccc(F)cc2)c1C (configuration not stated)	.	.	.	.	.	i	.	.	.	.	.	.
